Assay results collected from several papers.
Compare with care: the assays were run in different laboratories.
Organism: Pichia kudriavzevii
Effect on: microbial growth

CCCCCOc1c(OC)cc(NC(C)CCCNC(=O)C(N)Cc2cc3ccccc3[nH]2)c2nc(C(C)(C)C)ccc12 (centres unmarked) — MIC (ATCC6258): 10 µg/mL
CCCCCCCCCCCN1CCNCC1 — MIC (broth dilution; ATCC6258; 48 h): 7.8 µg/mL
OC(Cn1cncn1)(Cn1cncn1)c1ccc(F)cc1F — MIC (broth dilution; ATCC6258; 48 h): 50 µg/mL
CCCCCCCCN1CCNCC1 — MIC (broth dilution; ATCC6258; 48 h): > 31.3 µg/mL
CC1(C)CC[C@]2(C(=O)O)CC[C@]3(C)C(=CC[C@@H]4[C@@]5(C)CC[C@H](O)C(C)(C)[C@@H]5CC[C@]43C)[C@@H]2C1 — MIC (broth dilution; ATCC6258; 48 h): 500 µg/mL
C[C@@H]1[C@H](O)[C@@H](C)/C=C/C=C/C=C/C=C/C=C/C=C/C=C/[C@H](O[C@@H]2O[C@H](C)[C@@H](O)[C@H](N)[C@@H]2O)C[C@@H]2O[C@](O)(C[C@@H](O)C[C@@H](O)[C@H](O)CC[C@@H](O)C[C@@H](O)CC(=O)O[C@H]1C)C[C@H](O)[C@H]2C(=O)O — MIC: 0.5 µM
C[C@@H]1[C@H](O)[C@@H](C)/C=C/C=C/C=C/C=C/C=C/C=C/C=C/[C@H](O[C@@H]2O[C@H](C)[C@@H](O)[C@H](N)[C@@H]2O)C[C@@H]2O[C@](O)(C[C@@H](O)C[C@@H](O)[C@H](O)CC[C@@H](O)C[C@@H](O)CC(=O)O[C@H]1C)C[C@H](O)[C@H]2C(=O)O — MIC (broth dilution; ATCC6258): 0.5 µg/mL
C[C@@H]1[C@H](O)[C@@H](C)/C=C/C=C/C=C/C=C/C=C/C=C/C=C/[C@H](O[C@@H]2O[C@H](C)[C@@H](O)[C@H](N)[C@@H]2O)C[C@@H]2O[C@](O)(C[C@@H](O)C[C@@H](O)[C@H](O)CC[C@@H](O)C[C@@H](O)CC(=O)O[C@H]1C)C[C@H](O)[C@H]2C(=O)O — MIC (ATCC6258): 1.25 µg/mL
C=C(C)[C@@H]1CC[C@]2(C(=O)O)CC[C@]3(C)[C@H](CC[C@@H]4[C@@]5(C)CC[C@H](O)C(C)(C)[C@@H]5CC[C@]43C)[C@@H]12 — MIC (broth dilution; ATCC6258; 48 h): 250 µg/mL
CCCCCCCOc1c(OC)cc(NC(C)CCCNC(=O)C(N)C(C)CC)c2nc(C(C)(C)C)ccc12 (centres unmarked) — MIC (ATCC6258): 10 µg/mL
CCCCCN1CCN(CC(O)(Cn2cncn2)c2ccc(F)cc2F)CC1 (centres unmarked) — MIC (broth dilution; ATCC6258; 48 h): > 31.3 µg/mL
